Each block holds one compound with its values, some of them ahead of it.
Experiments:
[1] = cited from earlier work
ACE2 [2] = molecular target: T1, ACE2 (Homo sapiens, UniProt Q9BYF1); test: Activity of recombinant ACE2 with Zn chelation by DTPA; assay type: biochemical; conditions: 25 μg/mL H4 (200 ng/mL elsewhere in the source), 25 mM DTPA, 37 °C
In short: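 Human recombinant ACE2 was incubated at 37 °C with or without test compound (25 μg/mL in methods; 200 ng/mL in legend). Free Zn was depleted with 25 mM DTPA. Activity was read by fluorogenic Mca-YVADAPK(Dnp)-OH cleavage (ex 330/em 405 nm) in MES/NaCl/ZnCl2/Brij-35 buffer, pH 6.5. Each dot is one treatment well; one-way ANOVA.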
Target sequence in this assay (Q9BYF1 18-805): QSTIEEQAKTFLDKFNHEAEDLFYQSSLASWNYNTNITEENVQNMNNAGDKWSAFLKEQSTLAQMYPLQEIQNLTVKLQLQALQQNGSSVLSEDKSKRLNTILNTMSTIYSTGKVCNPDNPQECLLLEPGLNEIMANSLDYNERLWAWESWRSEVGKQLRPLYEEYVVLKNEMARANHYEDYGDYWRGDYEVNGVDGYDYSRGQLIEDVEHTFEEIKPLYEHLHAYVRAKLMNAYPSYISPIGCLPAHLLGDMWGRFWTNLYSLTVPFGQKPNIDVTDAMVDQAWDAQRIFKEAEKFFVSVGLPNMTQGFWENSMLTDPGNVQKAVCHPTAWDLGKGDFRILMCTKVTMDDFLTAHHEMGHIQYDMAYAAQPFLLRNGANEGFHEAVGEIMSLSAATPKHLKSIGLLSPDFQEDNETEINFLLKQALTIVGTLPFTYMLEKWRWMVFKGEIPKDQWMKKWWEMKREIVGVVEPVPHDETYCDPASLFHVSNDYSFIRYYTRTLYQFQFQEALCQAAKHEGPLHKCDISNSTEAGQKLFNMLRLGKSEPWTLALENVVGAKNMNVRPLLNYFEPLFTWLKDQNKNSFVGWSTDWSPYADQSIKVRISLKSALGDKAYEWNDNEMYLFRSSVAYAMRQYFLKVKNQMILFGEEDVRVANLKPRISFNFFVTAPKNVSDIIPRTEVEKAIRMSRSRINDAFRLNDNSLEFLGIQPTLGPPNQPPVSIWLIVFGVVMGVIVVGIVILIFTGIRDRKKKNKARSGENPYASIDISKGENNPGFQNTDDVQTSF

ACE2 [3] = molecular target: T1, ACE2; test: ACE2 activity in culture medium of Calu-3 cells; assay type: cell-based
Target sequence in this assay (Q9BYF1 18-708 limits assumed): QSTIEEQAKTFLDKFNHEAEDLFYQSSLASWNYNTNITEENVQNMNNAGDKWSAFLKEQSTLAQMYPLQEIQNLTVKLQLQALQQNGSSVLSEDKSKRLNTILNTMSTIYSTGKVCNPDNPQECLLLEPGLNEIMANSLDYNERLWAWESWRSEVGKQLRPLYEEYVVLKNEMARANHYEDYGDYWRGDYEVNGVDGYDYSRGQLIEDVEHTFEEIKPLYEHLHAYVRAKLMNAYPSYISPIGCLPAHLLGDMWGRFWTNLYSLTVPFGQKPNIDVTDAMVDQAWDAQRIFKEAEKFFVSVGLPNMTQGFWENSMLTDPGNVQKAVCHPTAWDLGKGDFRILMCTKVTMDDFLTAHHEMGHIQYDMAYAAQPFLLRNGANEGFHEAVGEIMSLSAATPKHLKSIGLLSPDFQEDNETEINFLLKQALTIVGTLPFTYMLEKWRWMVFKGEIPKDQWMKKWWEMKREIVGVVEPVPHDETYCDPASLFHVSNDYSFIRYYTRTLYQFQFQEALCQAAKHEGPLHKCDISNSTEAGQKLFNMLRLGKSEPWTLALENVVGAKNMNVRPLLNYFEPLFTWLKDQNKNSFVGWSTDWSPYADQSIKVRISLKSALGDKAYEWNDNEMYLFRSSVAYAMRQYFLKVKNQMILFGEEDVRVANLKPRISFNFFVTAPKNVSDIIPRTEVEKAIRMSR

ACE2 gene expression = test: ACE2 mRNA in Calu-3 cells by quantitative real-time PCR; assay type: cell-based, human; conditions: 25 μg/mL H4, varying durations
[4] = system: P. aeruginosa induced bacterial pneumonia; test: P. aeruginosa induced bacterial pneumonia model, wild-type mice; assay type: in vivo, mouse; conditions: wild-type mice infected with P. aeruginosa; treatment 18 h after inoculation
In short: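 In wild-type C57BL/6 mice, P. aeruginosa was instilled intratracheally via tracheal intubation. Test compound (10 mg/kg) was given by nasal instillation 18 h after inoculation, and lungs were collected 30 h later (48 h post-infection). Lung sections were H&E-stained; n = 5 per group; one-way ANOVA with multiple comparisons.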

[5] = system: P. aeruginosa induced bacterial pneumonia; test: P. aeruginosa induced bacterial pneumonia model, global ACE2 knockout; assay type: in vivo, mouse; conditions: Ace2-/- mice infected with P. aeruginosa, H4 treatment, n = 3
In short: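 Ace2−/− mice were given P. aeruginosa by intratracheal instillation via tracheal intubation, with test compound 18 h after inoculation and samples taken 30 h later; n = 3 per group. Endpoints: body weight at sacrifice, lung H&E, lung IFNγ, MPO immunofluorescence, and BAL flow cytometry (Fc block 20 min at 4 °C, viability dye, CD45+CD11b+Ly6G+ live cells).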

Water solubility = assay type: physicochemical
mouse lungs = test: In vivo cytotoxicity; conditions: mice, 2.5 mg/mL, 30 μl/mouse, nasal inhalation
In short: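 Wild-type C57/Bl6 mice received 30 μl of a 2.5 mg/ml solution of self-assembled prodrug, or saline, by nasal inhalation. Lungs were collected 48 h later per methods (18 h per results). Tissue went to histopathology, apoptotic cell counts, immunofluorescence, and ELISA/qRT-PCR for proinflammatory cytokines. At least three mice per group; experiments repeated twice.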

Compound: CC(=O)NCC(=O)O.CC(=O)NCC(=O)O.N=C(N)c1ccc(N=NNc2ccc(C(=N)N)cc2)cc1 [DIZE, diminazene aceturate]
toxicity [1]: high toxicity

ACE2 activity of recombinant ACE2 (ACE2 [2]): substantially diminishes ACE2 activity
Compound: O=C(O)CN(CCN(CC(=O)O)CC(=O)O)CCN(CC(=O)O)CC(=O)O [DTPA, diethylenetriaminepentaacetic acid]

plateau of ACE2 activity enhancement (ACE2 [3]): around 50 μg/mL | concentration range in which ACE2 activity is notably augmented (ACE2 [3]; 0–500 μg/ml, 18 h, 37 °C, culture medium): 5 to 50 µg/mL | mid-effective concentration for enhancing ACE2 activity (ACE2 [3]; dose-dependent): 10 to 30 µg/mL | dissolution in water (Water solubility; water, 25 °C, no method or source printed): 0.5 mg/mL
Compound: C[C@]12CC[C@@H]3c4ccc(O)cc4CC[C@H]3[C@@H]1C[C@@H](O)[C@@H]2O [H4]
ACE2 mRNA levels (ACE2 gene expression): did not induce ACE2 gene expression | lung histopathology (H&E) [4]: alleviated histopathology | body weight recovery [5]: no discernible effects | lung histopathology (H&E) [5]: no discernible effects | neutrophil infiltration into the lungs (BAL flow cytometry, MPO staining) [5]: did not diminish neutrophil infiltration | production of MIP-2 [5]: nor did it decrease the production of MIP-2 | proinflammatory cytokine IFNγ in lung tissue [5]: no discernible effects | ACE2 activity of recombinant ACE2 (ACE2 [2]): restore the ACE2 activity that had been inhibited by DTPA

Compound: Cc1ccc(S(=O)(=O)Oc2ccc3oc4c(CO)ccc(NCCN(C)C)c4c(=O)c3c2)cc1 [XNT, xanthenone]
toxicity [1]: high toxicity

Compound: H4-Succinic Acid-Val-Val-Glu-Glu-NH2 [H4 prodrug]
lung histopathology (H&E) [4]: enhanced histology | solubility in water compared with H4 (Water solubility; photographs of aqueous solutions at 1 mg/mL (Fig. 4B)): improved solubility in water | toxicity in the lungs (mouse lungs): non-detectable toxicity | pro-inflammatory cytokine levels in lung tissues (mouse lungs; ELISA and qRT-PCR): no surge in pro-inflammatory cytokine levels

— article PMC10872764 (Journal of controlled release : official journal of the …, 2023)
